Active and inactive are the calls of the source. The calls are words filed in the database; no cut-off is given here.
Key:
[1] = target: T1, Telomerase reverse transcriptase (Homo sapiens, UniProt O14746); experiment: Inhibition of TERT transcriptional activity in human H1299 cells assessed SEAP activity at 10 uM incubated for 24 hrs by SEAP assay; type: cell-based; set-up: scale not given: the % may be the effect or the level left
Summary of the method: (§1)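 H1299 stable clones carry the hTERT promoter (−3338 to +1 bp) upstream of SEAP, introduced by electroporation and selected with G418. About 2 × 10³ cells per well were grown 24 h at 37 °C, given fresh medium, then drug for 24 h. Collected media were heated at 65 °C for 10 min, mixed with equal SEAP buffer (2 M diethanolamine, 1 mM MgCl₂, 20 mM L-homoarginine) and p-nitrophenyl phosphate at 12 mM final.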

[2] = target: T1, Telomerase reverse transcriptase; experiment: Inhibition of TERT activity in human H1299 cells homogenates incubated for 5 mins at 100 uM by TRAP assay; type: cell-free
Summary of the method: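 Telomerase-active extracts were prepared from H1299 cells, and lysate protein was measured against BSA standards. Compounds were tested in the TRAP assay, with RNase A-treated extracts as negative controls.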

PC-3 = experiment: Growth inhibition of human PC3 cells after 48 hrs by SRB assay; type: functional, cell-based; conditions: PC-3, 48 h
Summary of the method: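 PC-3 cells were seeded in medium with 5% FBS; after 24 h a plate was fixed with 10% TCA as T₀. Vehicle (0.1% DMSO) or compound was given for 48 h, then cells were TCA-fixed, stained with 0.4% SRB in 1% acetic acid, solubilized in 10 mM Trizma base and read at 515 nm. IC₅₀ is the concentration halving the protein increase seen in controls.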

[3] = target: T1, Telomerase reverse transcriptase; experiment: Inhibition of TERT transcriptional activity in human H1299 cells assessed SEAP activity at 1 uM incubated for 24 hrs by SEAP assay; type: cell-based; set-up: scale not given: the % may be the effect or the level left; summary of the method: as §1
[4] = Cytotoxicity against human H1299 cells assessed as cell viability at 100 uM after 48 hrs by MTT assay; type: functional; conditions: NCI-H1299, 48 h, read-out: Activity
Summary of the method: (§2)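 H1299 cells at about 2 × 10³ per well were grown 24 h at 37 °C in 5% CO₂. Compounds were dissolved in DMSO just before use and diluted into complete medium. After 48 h exposure, MTT was added for 4 h at 37 °C, then lysis buffer (20% SDS, 50% DMF) for 16 h at 37 °C. Absorbance was read at 550 nm.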

[5] = target: T1, Telomerase reverse transcriptase; experiment: Inhibition of TERT transcriptional activity in human H1299 cells assessed SEAP activity at 100 uM incubated for 24 hrs by SEAP assay; type: cell-based; set-up: scale not given: the % may be the effect or the level left; summary of the method: as §1
[6] = Cytotoxicity against human H1299 cells assessed as cell viability at 1 uM after 48 hrs by MTT assay; type: functional; conditions: NCI-H1299, 48 h, read-out: Activity; summary of the method: as §2
[7] = Cytotoxicity against human H1299 cells assessed as cell viability at 10 uM after 48 hrs by MTT assay; type: functional; conditions: NCI-H1299, 48 h, read-out: Activity; summary of the method: as §2

T1 sequence (O14746 whole entry): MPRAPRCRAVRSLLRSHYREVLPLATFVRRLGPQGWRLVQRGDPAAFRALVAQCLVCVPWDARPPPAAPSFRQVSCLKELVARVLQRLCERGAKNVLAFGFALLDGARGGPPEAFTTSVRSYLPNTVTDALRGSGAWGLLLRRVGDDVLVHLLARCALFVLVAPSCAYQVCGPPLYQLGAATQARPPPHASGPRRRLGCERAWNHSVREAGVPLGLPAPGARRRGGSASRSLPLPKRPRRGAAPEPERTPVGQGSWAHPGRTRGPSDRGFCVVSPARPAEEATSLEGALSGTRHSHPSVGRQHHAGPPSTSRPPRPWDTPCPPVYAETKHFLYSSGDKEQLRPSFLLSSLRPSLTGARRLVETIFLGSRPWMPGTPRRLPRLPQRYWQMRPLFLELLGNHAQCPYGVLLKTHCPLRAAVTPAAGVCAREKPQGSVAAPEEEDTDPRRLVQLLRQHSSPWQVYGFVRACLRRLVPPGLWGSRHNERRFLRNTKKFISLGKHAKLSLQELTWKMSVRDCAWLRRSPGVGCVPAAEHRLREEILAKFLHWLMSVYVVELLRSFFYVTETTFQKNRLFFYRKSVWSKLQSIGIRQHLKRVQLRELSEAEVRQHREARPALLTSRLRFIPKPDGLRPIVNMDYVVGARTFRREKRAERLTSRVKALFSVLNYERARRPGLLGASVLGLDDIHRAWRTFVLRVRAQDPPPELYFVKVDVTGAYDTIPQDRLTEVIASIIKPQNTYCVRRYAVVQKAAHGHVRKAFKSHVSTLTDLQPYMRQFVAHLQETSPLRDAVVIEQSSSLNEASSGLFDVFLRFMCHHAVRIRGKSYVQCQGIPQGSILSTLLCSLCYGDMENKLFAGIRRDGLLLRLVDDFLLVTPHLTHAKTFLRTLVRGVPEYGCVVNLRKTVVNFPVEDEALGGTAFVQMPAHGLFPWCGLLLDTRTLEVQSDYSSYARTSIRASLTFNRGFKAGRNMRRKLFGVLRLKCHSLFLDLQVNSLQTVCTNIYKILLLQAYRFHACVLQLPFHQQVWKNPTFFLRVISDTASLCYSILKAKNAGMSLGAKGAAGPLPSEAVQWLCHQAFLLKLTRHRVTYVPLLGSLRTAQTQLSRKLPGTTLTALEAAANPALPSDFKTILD

Structure (SMILES) | Activity [1] [%] | TERT inhibition (active/not active) [2] | IC50 (PC-3) [µM] | Activity [3] [%] | viability at 100 µM [4] [%] | Activity [5] [%] | viability at 1 µM [6] [%] | viability at 10 µM [7] [%]
O=C1c2ccccc2C(=O)c2c1ccc1nc(CN3CCN(c4ccccc4F)CC3)[nH]c21 | 78 | inactive | 16.7 | 103 | 15 | 0 | 88 | 77
O=C1c2ccccc2C(=O)c2c1ccc1nc(CCl)[nH]c21 | 0 | inactive | 5.1 | 69 | 0 | 3 | 82 | 0
O=C1c2ccccc2C(=O)c2c1ccc1nc(CCN3CCN(c4ccccc4)CC3)[nH]c21 | 93 | inactive | > 30 | 103 | 65 | 37 | 94 | 96
CN1CCN(CCc2nc3ccc4c(c3[nH]2)C(=O)c2ccccc2C4=O)CC1 | 7 | inactive | 17.3 | 74 | 0 | 0 | 87 | 32
O=C1c2ccccc2C(=O)c2c1ccc1nc(CN(Cc3ccccn3)Cc3ccccn3)[nH]c21 | 0 | inactive | 6.4 | 86 | 0 | 0 | 101 | 13
O=C1c2ccccc2C(=O)c2c1ccc1nc(CN3CCSC3)[nH]c21 | 86 | inactive | 12.1 | 106 | 5 | 12 | 89 | 76
O=C1c2ccccc2C(=O)c2c1ccc1nc(CN3CCCCCC3)[nH]c21 | 66 | inactive | 10.5 | 107 | 0 | 4 | 104 | 85
C=CCN1CCN(Cc2nc3ccc4c(c3[nH]2)C(=O)c2ccccc2C4=O)CC1 | 17 | inactive | 12.8 | 87 | 0 | 0 | 86 | 45
CCCN(C)Cc1nc2ccc3c(c2[nH]1)C(=O)c1ccccc1C3=O | 34 | inactive | 17.1 | 96 | 0 | 0 | 93 | 80
COc1cccc(CN(C)Cc2nc3ccc4c(c3[nH]2)C(=O)c2ccccc2C4=O)c1 | 78 | inactive | 18.7 | 105 | 9 | 0 | 97 | 98
Nc1ccc2c(c1N)C(=O)c1ccccc1C2=O | – | inactive | – | 99 | 39 | 18 | 105 | 95
COc1cccc(N2CCN(Cc3nc4ccc5c(c4[nH]3)C(=O)c3ccccc3C5=O)CC2)c1 | 30 | inactive | 15.3 | 105 | 24 | 3 | 81 | 58
O=C1c2ccccc2C(=O)c2c1ccc1nc(CNCc3ccc(C(F)(F)F)cc3)[nH]c21 | 8 | inactive | 7.6 | 52 | 0 | 2 | 74 | 11

Source: ChEMBL document CHEMBL2331225, “Structure-based design, synthesis and evaluation of novel anthra[1,2-d]imidazole-6,11-dione derivatives as telomerase inhibitors and potential for cancer polypharmacology” (Eur J Med Chem, 2013)
